One assay relates to Klebsiella pneumoniae. Kind of assay: Antibacterial activity against Klebsiella pneumoniae ATCC 13883 assessed as growth inhibition by broth microdilution method. It is filed as functional, organism-based. In a few lines: (§1)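 Preliminary screen: 10 µl of each bacterial suspension spotted on Mueller-Hinton agar containing compound at 1,000 µg ml⁻¹, then incubated 37 °C for 18 h. Inocula were prepared in sterile saline at 0.5 McFarland (150 × 10⁶ CFU ml⁻¹). Compounds were dissolved in DMSO stocks and diluted twofold in Mueller-Hinton broth, final 3.91–1,000 µg ml⁻¹. MIC read in µg ml⁻¹ (CLSI 2008), with ampicillin, cefuroxime and vancomycin as reference agents.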
A general note: Dilution methods test growth across graded concentrations, often in twofold steps.

In another assay the test system is Bacillus cereus. Kind of assay: Antibacterial activity against Bacillus cereus ATCC 10876 assessed as growth inhibition by broth microdilution method. It is filed as functional. The method in brief:
as §1

In assay [1] the test system is Staphylococcus epidermidis. Kind of assay: Antibacterial activity against Staphylococcus epidermidis ATCC 12228 assessed as growth inhibition by broth microdilution method. Type of assay: functional. The method in brief: as §1
Another assay concerns Proteus mirabilis. Kind of assay: Antibacterial activity against Proteus mirabilis ATCC 12453 assessed as growth inhibition by broth microdilution method. Type of assay: functional, organism-based. The method in brief:
as §1

The next assay has as its system Micrococcus luteus. Kind of assay: Antibacterial activity against Micrococcus luteus ATCC 10240 assessed as growth inhibition by broth microdilution method. It is filed as functional. In a few lines: as §1
For a further assay, the system named is Bacillus subtilis. Kind of assay: Antibacterial activity against Bacillus subtilis ATCC 6633 assessed as growth inhibition by broth microdilution method. Type of assay: functional. The method in brief:
as §1

Another assay concerns Pseudomonas aeruginosa. Kind of assay: Antibacterial activity against Pseudomonas aeruginosa ATCC 9027 assessed as growth inhibition by broth microdilution method. It is filed as functional, organism-based. In a few lines:
as §1

Assay [2] relates to Staphylococcus aureus. Kind of assay: Antibacterial activity against Staphylococcus aureus 14001 assessed as growth inhibition by broth microdilution method. Type of assay: functional. In a few lines:
as §1

The next assay has as its system Escherichia coli. Kind of assay: Antibacterial activity against Escherichia coli ATCC 25922 assessed as growth inhibition by broth microdilution method. It is filed as functional, organism-based. The method in brief:
as §1

Assay [3] concerns Staphylococcus aureus. Kind of assay: Antibacterial activity against Staphylococcus aureus ATCC 25923 assessed as growth inhibition by broth microdilution method. It is filed as functional. In a few lines: as §1

Calls of active or inactive are those of the source.

As to `S=c1n(CN2CCOCC2)nc(-c2ccc(Cl)cc2)n1-c1ccc(Br)cc1`, the “growth inhibition (GI)” value with Klebsiella pneumoniae, with Proteus mirabilis, with Pseudomonas aeruginosa and in the assay on Escherichia coli was “inactive” each time. For the same compound, the MBC was greater than 1000 µg/mL in the assay on Bacillus cereus; 1000 µg/mL in assay [1]; greater than 1000 µg/mL with Micrococcus luteus; 125 µg/mL in the assay with Bacillus subtilis; greater than 1000 µg/mL in the assay with Staphylococcus aureus [2]; 1000 µg/mL in the assay with Staphylococcus aureus [3]. The MIC in the assay with Bacillus cereus is 62.5 µg/mL; in assay [1], 62.5 µg/mL; with Micrococcus luteus it was 62.5 µg/mL; with Bacillus subtilis it was 125 µg/mL; in the assay with Staphylococcus aureus [2], 125 µg/mL; with Staphylococcus aureus [3] it was 62.5 µg/mL.

Regarding `CCN(CC)Cn1nc(-c2ccccc2Cl)n(-c2ccc(Br)cc2)c1=S`, the “growth inhibition (GI)” value with Klebsiella pneumoniae, in the assay with Proteus mirabilis, in the assay with Pseudomonas aeruginosa and in the assay with Escherichia coli was “inactive” in each case. The MBC was greater than 1000 µg/mL in the assay on Bacillus cereus; greater than 1000 µg/mL in [1]; 250 µg/mL in the assay with Micrococcus luteus; 62.5 µg/mL in the assay with Bacillus subtilis; greater than 1000 µg/mL in the assay on Staphylococcus aureus [2]; greater than 1000 µg/mL in the assay on Staphylococcus aureus [3]. In addition, the MIC with Bacillus cereus was determined as 62.5 µg/mL; in assay [1], 62.5 µg/mL; with Micrococcus luteus it was 62.5 µg/mL; with Bacillus subtilis it was 31.2 µg/mL; in the assay with Staphylococcus aureus [2], 125 µg/mL; with Staphylococcus aureus [3], 62.5 µg/mL.

Consider `S=c1n(CN2CCCC2)nc(-c2ccccc2Cl)n1-c1ccc(Br)cc1`, for which the “growth inhibition (GI)” value in the assay with Klebsiella pneumoniae, with Proteus mirabilis, with Pseudomonas aeruginosa and with Escherichia coli was “inactive” each time. The MBC is greater than 1000 µg/mL in the assay with Bacillus cereus; 500 µg/mL in [1]; 1000 µg/mL in the assay with Micrococcus luteus; 125 µg/mL in the assay with Bacillus subtilis; 500 µg/mL with Staphylococcus aureus [2]; 500 µg/mL in the assay with Staphylococcus aureus [3]. Further, the MIC in the assay with Bacillus cereus amounted to 62.5 µg/mL; in assay [1], 31.2 µg/mL; with Micrococcus luteus, 62.5 µg/mL; with Bacillus subtilis it was 15.6 µg/mL; with Staphylococcus aureus [2], 125 µg/mL; in the assay on Staphylococcus aureus [3], 31.2 µg/mL.

Take `S=c1n(CN2CCCCC2)nc(-c2ccc(Cl)cc2)n1-c1ccc(Br)cc1`: the “growth inhibition (GI)” value in the assay on Klebsiella pneumoniae, in the assay on Proteus mirabilis, in the assay on Pseudomonas aeruginosa and in the assay on Escherichia coli was “inactive” each time. Further, the MBC (in the assay on Bacillus cereus; in assay [1]; with Micrococcus luteus; in the assay with Bacillus subtilis; with Staphylococcus aureus [2]; in the assay on Staphylococcus aureus [3]) was greater than 1000 µg/mL each time. The MIC (in the assay on Bacillus cereus; in [1]; in the assay on Micrococcus luteus; in the assay with Bacillus subtilis; in the assay with Staphylococcus aureus [2]; with Staphylococcus aureus [3]) was 1000 µg/mL in each case.

As for `CCN(CC)Cn1nc(-c2ccccc2)n(-c2ccc(Br)cc2)c1=S`, the “growth inhibition (GI)” value with Klebsiella pneumoniae, in the assay on Proteus mirabilis, with Pseudomonas aeruginosa and with Escherichia coli was “inactive” throughout. Moreover, the MBC (in the assay on Bacillus cereus; in assay [1]; in the assay on Micrococcus luteus; in the assay on Bacillus subtilis; with Staphylococcus aureus [2]; in the assay on Staphylococcus aureus [3]) was greater than 1000 µg/mL each time. Besides, the MIC (in the assay with Bacillus cereus; in assay [1]; with Micrococcus luteus; in the assay with Bacillus subtilis; in the assay with Staphylococcus aureus [2]; with Staphylococcus aureus [3]) was 1000 µg/mL throughout.

Consider `S=c1n(CN2CCOCC2)nc(-c2ccccc2Cl)n1-c1ccc(Br)cc1`, for which the “growth inhibition (GI)” value with Klebsiella pneumoniae, in the assay with Proteus mirabilis, in the assay on Pseudomonas aeruginosa and in the assay on Escherichia coli was “inactive” in each case. The minimal bactericidal concentration (MBC) is greater than 1000 µg/mL in the assay on Bacillus cereus; 500 µg/mL in assay [1]; 250 µg/mL with Micrococcus luteus; 250 µg/mL in the assay on Bacillus subtilis; 500 µg/mL in the assay with Staphylococcus aureus [2]; 500 µg/mL in the assay on Staphylococcus aureus [3]. Moreover, the MIC in the assay on Bacillus cereus came out at 125 µg/mL; in assay [1], 125 µg/mL; with Micrococcus luteus, 62.5 µg/mL; in the assay with Bacillus subtilis, 125 µg/mL; in the assay on Staphylococcus aureus [2], 250 µg/mL; with Staphylococcus aureus [3], 125 µg/mL.

In the case of `S=c1n(CN2CCCC2)nc(-c2ccccc2)n1-c1ccc(Br)cc1`, the “growth inhibition (GI)” value with Klebsiella pneumoniae, in the assay on Proteus mirabilis, in the assay on Pseudomonas aeruginosa and in the assay with Escherichia coli was “inactive” throughout. Besides, the MBC is greater than 1000 µg/mL in the assay with Bacillus cereus; greater than 1000 µg/mL in assay [1]; 1000 µg/mL with Micrococcus luteus; 1000 µg/mL in the assay on Bacillus subtilis; greater than 1000 µg/mL in the assay on Staphylococcus aureus [2]; greater than 1000 µg/mL in the assay with Staphylococcus aureus [3]. Also, the MIC with Bacillus cereus came out at 1000 µg/mL; in [1], 1000 µg/mL; in the assay with Micrococcus luteus, 500 µg/mL; in the assay with Bacillus subtilis, 500 µg/mL; with Staphylococcus aureus [2] it was 1000 µg/mL; in the assay with Staphylococcus aureus [3] it was 1000 µg/mL.

The MBC is the lowest tested concentration that kills the bacteria rather than only halting them. Usually MIC stands for the smallest concentration in the dilution series that meets the test's criterion for growth inhibition.

The values are drawn from ChEMBL document CHEMBL3044979, “Microbiologically active Mannich bases derived from 1,2,4-triazoles. The effect of C-5 substituent on antibacterial activity” (2013).
